Test results from ChEMBL document CHEMBL1153750, “ent-kaurane and ent-pimarane diterpenoids from Siegesbeckia pubescens” (J Nat Prod, 2010).
In brackets after ≈: the same amount, converted by molar mass.

Columns and labels:
Type in all cases: functional, cell-based
B16 = assay: Cytotoxicity against mouse B16 cells after 44 hrs by MTT assay
Procedure, shortened: (§1)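 Exponential-phase cells seeded at 5 × 10⁴ per well and preincubated 24 h at 37 °C, 5% CO₂. Test agent added in triplicate at final 10, 50 and 100 μg/mL, incubated 44 h at 37 °C. MTT then added for 4 h at 37 °C, absorbance read at 490 nm. IC50 derived from percentage inhibition by linear regression.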

HeLa = assay: Cytotoxicity against human HeLa cells after 44 hrs by MTT assay; procedure, shortened: as §1
[1] = Cytotoxicity against rat HSC-T6 cells after 44 hrs by MTT assay; procedure, shortened: as §1
[2] = Homo sapiens, HeLa, 44 h, read-out: IC50
[3] = Mus musculus, B16, 44 h, read-out: IC50
[4] = Rattus norvegicus, HSC-T6, 44 h, read-out: IC50

SMILES: CC1(C)[C@H](O)CC[C@@]2(C)[C@@H]3CC[C@](C)([C@@H](O)CO)C=C3CC[C@H]12 [DARUTIGENOL]
- IC50 (B16; b16): Not Active
- IC50 (HeLa; [2]): > 100 µg/mL
- IC50 ([1]; hsc-t6): Not Active

SMILES: CC(=O)OC[C@@]1(C(=O)O)CCC[C@@]2(C)[C@@H]3CC[C@H]4C[C@@]3(CC[C@H]12)C[C@H]4COC(=O)C(C)C
- IC50 (B16; [3]): 22.8 µg/mL (≈ 50.8 µM)
- IC50 (HeLa; [2]): 24.6 µg/mL (≈ 54.8 µM)
- IC50 [1, 4]: 24.6 µg/mL (≈ 54.8 µM)

SMILES: C[C@@]1(CO)C[C@@H](O)C[C@@]2(C)[C@@H]3CC[C@](C)([C@@H](O)CO)C=C3CC[C@H]12 [KIRENOL]
- IC50 (B16; [3]): > 100 µg/mL
- IC50 (HeLa; hela): Not Active
- IC50 [1, 4]: > 100 µg/mL

SMILES: CC(=O)O[C@H]1C(=O)[C@@]2(C)[C@H]([C@H](OC(=O)c3ccccc3)[C@]3(O)C[C@H](OC(=O)[C@H](O)[C@@H](NC(=O)c4ccccc4)c4ccccc4)C(C)=C1C3(C)C)[C@]1(OC(C)=O)CO[C@@H]1C[C@@H]2O [PACLITAXEL]
- IC50 (B16; [3]): 0.63 µg/mL (≈ 0.738 µM)
- IC50 (HeLa; [2]): 0.61 µg/mL (≈ 0.714 µM)
- IC50 [1, 4]: 0.75 µg/mL (≈ 0.878 µM)

SMILES: C[C@@]12CCC[C@@](C)(C(=O)O)[C@H]1CC[C@@]13C[C@H](CC[C@H]12)[C@@](O)(CO)C3
- IC50 (B16; [3]): > 100 µg/mL
- IC50 (HeLa; [2]): > 100 µg/mL
- IC50 [1, 4]: > 100 µg/mL

SMILES: CC1(C)OC[C@@H]([C@]2(C)C=C3CC[C@@H]4C(C)(C)[C@H](O)CC[C@@]4(C)C3CC2)O1 (stereo partly drawn)
- IC50 (B16; [3]): 7.8 µg/mL (≈ 21.5 µM)
- IC50 (HeLa; [2]): 11.7 µg/mL (≈ 32.3 µM)
- IC50 [1, 4]: 12.6 µg/mL (≈ 34.8 µM)
